# Source: PubChem BioAssay
# Compounds with a hit are over-represented: about 2.1% of the library has one in this group of screens.
# EBI2 antag = blocks human EBI2 receptor beta-arrestin signaling. P32249. EBI2 beta-arrestin recruitment, luminescence, 7a,25-OHC stimulated. inhibition, % at 5 µM. 360,000 compounds, 0.81% hits. AID 651636; in the data active = inhibition above about 38%;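 also: enzyme fragment complementation signal reports receptor beta-arrestin coupling in cells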
# APJ antag = blocks the human apelin receptor APJ; CHO-K1 APJ beta-arrestin complementation, luminescence; 330,000 compounds, 0.32% hits; P35414; inhibition, % at 20 µM;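 active = inhibition above about 40% at 20 µM, limit read from the data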;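 also: cells challenged with 10 nM apelin-13 agonist together with compound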
# CXCR6 inh = CXCR6 (human) receptor inhibition; O00574; CHO-K1 PathHunter CXCR6 beta-arrestin, luminescence; inhibition, % at 20 µM; 360,000 compounds, 0.36% hits; in the data active = inhibition above about 34%, passing the limit was not always enough;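 also: antagonist mode with CXCL16 agonist at 10 nM final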
# Target sequence (O00574 whole entry, looked up): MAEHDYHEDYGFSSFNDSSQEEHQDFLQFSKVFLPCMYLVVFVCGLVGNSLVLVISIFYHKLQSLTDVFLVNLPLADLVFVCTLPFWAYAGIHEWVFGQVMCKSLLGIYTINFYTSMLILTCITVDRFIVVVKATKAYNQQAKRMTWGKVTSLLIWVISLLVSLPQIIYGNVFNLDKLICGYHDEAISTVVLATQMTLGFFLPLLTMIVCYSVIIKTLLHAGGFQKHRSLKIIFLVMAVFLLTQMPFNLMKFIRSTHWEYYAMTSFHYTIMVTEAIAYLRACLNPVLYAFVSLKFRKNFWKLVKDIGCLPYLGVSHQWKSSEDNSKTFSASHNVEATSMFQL
# m5-HT2A agonist = agonists of mouse serotonin 5-HT2A receptor (HTR2A). CHO-K1 mHTR2A beta-arrestin complementation, luminescence; percent of 30 µM serotonin response. P35363. 360,000 compounds, 0.66% hits. activation, % at 7.6 µM;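 active = activation above a run cutoff, the mean activation of all tested compounds plus 3 SD, cut at about 14% in these data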
# CCR6 antag = antagonists of human CCR6 receptor | CHO-K1 CCR6 PathHunter beta-arrestin, luminescence, CCL20-stimulated | AID 493098 | 340,000 compounds, 0.49% hits | P51684 | inhibition, % at 20 µM;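 active = compounds whose inhibition of the agonist-driven luminescence signal at 20 µM reaches about 50%, limit read from the data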;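 also: cells stimulated with CCL20 at 14 nM final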
# APJ ag = activates the human apelin receptor APJ | P35414 | CHO-K1 APJ PathHunter beta-arrestin, luminescence; 0% DMSO wells, 100% apelin | 330,000 compounds, 0.11% hits | activation, % at 20 µM;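 active = activation more than six SD over the plate average, tested at 20 µM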
#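 Assay system – PathHunter CHO-K1 APJ (AGTRL-1) beta-arrestin reporter cells · Compound – one dose, 20 µM compound, 1% DMSO · Timing – compound 90 min 25 °C, reagent 1 h · Measured by – luminescence from split beta-galactosidase complementation, Galacton Star/Emerald II substrate · Measure – beta-arrestin recruitment to APJ as agonist activity, luminescent signal · Benchmarks – DMSO vs Apelin-13 10 nM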
# EBI2 antag conf = confirmation of human EBI2 receptor antagonists. AID 651997. shares compounds with EBI2 antag. EBI2 beta-arrestin luminescence, 7a,25-OHC antagonism. inhibition, % at 5 µM. 2,400 compounds, 29% hits;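 active = inhibition of at least 50%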
# EBI2 agonist = counter-screen for EBI2 antagonists: EBI2 agonist activity. shares compounds with EBI2 antag. EBI2-expressing cells, agonist mode, luminescence, 60 min; 0% vehicle, 100% 7α,25-dihydroxycholesterol control. activation, % at 5 µM. 2,400 tested, under 10 active. AID 652000;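 active = activation of at least 50%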
# bGal cs = counter-screen for EBI2 antagonists: E. coli beta-galactosidase inhibition. AID 652176. purified beta-galactosidase, luminescent Galacton Star, 15 min. shares compounds with EBI2 antag. inhibition, % at 5 µM. 2,400 compounds, 1% hits;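 active = replicate-average signal at least 3 plate SD below neutral wells, shown as high inhibition, flagging enzyme-inhibiting false positives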;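 also: higher means stronger loss of beta-gal luminescence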
# Numbers stand for hits; 0 = inactive; - = not tested or not shown.
SMILES,EBI2 antag,APJ antag,CXCR6 inh,m5-HT2A agonist,CCR6 antag,APJ ag,EBI2 antag conf,EBI2 agonist,bGal cs
COCCOC(=O)c1c(NC(=O)CN2CCCc3ccccc32)sc(C(N)=O)c1C,76,0,0,0,0,0,0,0,0
O=S(=O)(NCc1csc(-c2cccnc2)n1)c1ccc(Cl)s1,0,0,0,0,0,0,-,-,-
COC(=O)c1ccc(NC(=O)C23CC4CC(C2)CC(n2cncn2)(C4)C3)cc1,0,0,0,0,0,0,-,-,-
NC(=O)NCC(=O)N1CCN(S(=O)(=O)c2ccc(Cl)s2)CC1,0,0,0,0,0,0,-,-,-
COc1ccc(N(CC(=O)NCCOc2ccccc2)S(=O)(=O)c2ccc(C)cc2)cc1,87,0,0,0,0,0,64,0,0
Nc1c(Cl)cc(C2=NCCn3nc4cc(C(F)(F)F)ccc4c32)cc1Cl,48.9,0,0,0,0,0,0,0,0
COCCCn1c(=O)/c(=C\c2ccccc2OC(F)F)s/c1=C(/C#N)C(=O)NC(C)C,60,0,0,0,0,0,51,0,0
O=C(/C=C/c1ccc(Cl)cc1)N1CCN(Cc2ccccc2)CC1,96.7,0,0,0,0,0,88.6,0,0
O=C(Nc1ccc(Cl)cc1)c1ccc2c(c1)S(=O)(=O)c1ccccc1C2=O,0,0,0,0,0,0,-,-,-
c1ccc(CCNc2ncnc3scc(C4COc5ccccc5O4)c23)cc1 (configuration not stated),86.8,0,0,0,0,0,55.3,0,0
CC(=O)Nc1ccc([N+](=O)[O-])c(CS(=O)(=O)c2ccc(C)cc2)c1[N+](=O)[O-],0,0,0,0,0,0,-,-,-
Cc1cc(Cl)ccc1OCC(=O)N1CCCCC1,0,0,0,0,0,0,-,-,-
N#Cc1ccc2c(c1)nnn2-c1ccccc1,0,0,0,0,0,0,-,-,-
COC(=O)C1=C(CN2CCN(C)CC2)NC(=O)NC1c1cc(C)ccc1C (configuration not stated),0,0,0,0,0,0,-,-,-
O=C(CCCC(=O)OCC(=O)c1ccc(F)cc1)Nc1cc(C(F)(F)F)ccc1Cl,0,0,0,0,0,0,-,-,-
COC(=O)c1cc(=O)n(Cc2ccc(F)cc2)c(=Nc2ccccc2)s1,59.9,0,0,0,0,0,61.8,0,0
Cn1c(=O)c2[nH]cnc2n(-c2ccccc2)c1=O,0,0,0,0,0,0,-,-,-
O=C(CSc1ccc2nnc(-c3ccccn3)n2n1)Nc1ccccc1,55.4,0,0,0,0,0,0,0,0
O=C(COc1ccc(Cl)cc1)N1CCN(c2ncccn2)CC1,72.6,0,0,0,0,0,58.1,0,0
COc1ccc(S(=O)(=O)N2CCN(C(=O)c3cc(-c4ccccc4OC)n[nH]3)CC2)cc1,62.6,0,0,0,0,0,0,0,0
CSc1ccc(C2c3[nH]c4ccccc4c3CCN2C(=O)c2cc(C)n(C)n2)cc1 (configuration not stated),-,0,-,-,-,0,-,-,-
COc1ccccc1N1CCN(Cc2ccc(OC)c(OC)c2OC)CC1,0,0,0,0,0,0,-,-,-
O=C(CSc1nc2cc([N+](=O)[O-])ccc2n1-c1ccccc1)NCc1ccc2c(c1)OCO2,55,0,0,0,0,0,0,0,0
O=[N+]([O-])c1ccc(/C=N/Nc2nc(NCc3ccccc3)nc(N3CCOCC3)n2)cc1,0,0,0,0,0,0,-,-,-
COc1ccccc1N1CCN(C(=O)COc2ccc(Cl)cc2)CC1,81.3,0,0,0,0,0,51.8,0,0
SMILES,EBI2 antag,APJ antag,CXCR6 inh,m5-HT2A agonist,CCR6 antag,APJ ag,EBI2 antag conf,EBI2 agonist,bGal cs
O=C(Oc1ccccc1/C=C\C(=O)c1cc2ccccc2o1)c1cccc(F)c1,0,0,0,0,0,0,-,-,-
Cc1[nH]n(-c2ccccc2)c(=O)c1N=Nc1ccccc1O,0,0,0,0,0,0,-,-,-
CCN(CC)S(=O)(=O)c1cccc(-c2nnc(SCCOc3ccccc3C)o2)c1,50,0,0,0,0,0,0,0,0
Cc1cc(C)c(C#N)c(SCC(O)COc2ccc(Br)cc2)n1 (configuration not stated),65,0,0,0,0,0,0,0,0
COc1cc2nc(CN3CCN(S(=O)(=O)c4ccccc4C(F)(F)F)CC3)[nH]c(=O)c2cc1OC,63.9,0,0,0,0,0,0,0,0
Cc1ccccc1Cn1nnc(C(=O)Nc2cccc(C)c2C)c1N,43.1,0,0,0,0,0,0,0,0
COc1ccc(C(=O)NNC(=O)CSc2nnc(C(C)C)n2C)cc1,0,0,0,0,0,0,-,-,-
COc1cccc(C(=O)NC(=S)Nc2ccc3[nH]c(=O)[nH]c3c2)c1,0,0,0,0,0,0,-,-,-
CC1(C)C2CCC1(C)C(NC(=O)/C=C/c1ccccc1)C2 (configuration not stated),46,0,0,0,0,0,0,0,0
CC(C)n1c(O)c(/C=C2\C=Nc3ccccc32)sc1=Nc1ccccc1,57.4,0,0,0,0,0,0,0,0
O=C(c1cc(-c2cccs2)on1)N1CCN(C(c2ccccc2)c2ccccc2)CC1,87.8,0,0,0,0,0,83.8,0,0
O=C1CCN(Cc2ccccc2)C=C1c1ccc(Cl)cc1,66,0,0,0,0,0,58,0,0
COc1ccc(N2CCN(C(=O)c3ccc(C)cc3)CC2)c([N+](=O)[O-])c1,0,0,0,0,0,0,-,-,-
COc1ccc(NC(=O)CCCNS(=O)(=O)c2cccs2)cc1,0,0,0,0,0,0,-,-,-
COc1ccccc1N1CCN(S(=O)(=O)CCNC(=O)CCCc2ccccc2)CC1,0,0,0,0,0,0,-,-,-
CC1(C)Cc2c(c(N3CCOCC3)nc3sc4c(NCCN5CCOCC5)nnnc4c23)CS1,0,0,0,0,0,0,-,-,-
O=[N+]([O-])c1ccc2c(c1Nc1ccccc1Cl)=NC1(CCCCC1)N=2,63.4,0,0,0,0,0,0,0,0
